# Measurements from ChEMBL document CHEMBL3352734, “Reniochalistatins A-E, cyclic peptides from the marine sponge Reniochalina stalagmitis” (J Nat Prod, 2014).
# Active and inactive are the calls of the source. The calls are words filed in the database; no cut-off is given here. Peptide text beside a SMILES is read from it.
# Tests used:
# Format in all cases: functional, cell-based
# MGC-803 = experiment: Cytotoxicity against human MGC803 cells after 72 hrs by MTS assay; conditions: for IC50: MGC-803, 72 h
# Outline: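 Gastric MGC-803 line maintained in RPMI-1640 plus 10% FBS, 37 °C, 5% CO2. Cells seeded at 1 × 10^4/well, incubated 24 h, then given medium with varying sample concentrations for 72 h. After 2 h with MTS, absorbance taken at 490 nm (reference 690 nm).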
# HL-60 = experiment: (§1) Cytotoxicity against human HL60 cells after 72 hrs by MTS assay
# Outline: (§2)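 HL-60 (human leukemia) grown in RPMI-1640 with 20% FBS at 37 °C, 5% CO2. Seeded at 1 × 10^4 cells/well and left 24 h, then exposed to a range of sample concentrations for 72 h. MTS added for 2 h; absorbance read at 490 nm against a 690 nm reference.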
# HepG2 = experiment: Cytotoxicity against human HepG2 cells after 72 hrs by MTS assay; conditions: for IC50: HepG2, 72 h
# Outline: (§3)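 HeLa (cervical) and HepG2 (hepatoma) cells kept in high-glucose DMEM with 10% FBS, 5% CO2, 37 °C. Plated at 1 × 10^4 cells/well for 24 h, then treated with graded sample concentrations for 72 h. Viability by MTS reduction over 2 h, measured at 490 nm with 690 nm reference.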
# HeLa = experiment: Cytotoxicity against human HeLa cells after 72 hrs by MTS assay; outline: as §3
# RPMI-8226 = experiment: Cytotoxicity against human RPMI8226 cells after 72 hrs by MTS assay; conditions: RPMI-8226, 72 h
# [1] = as §1; conditions: HL-60, 72 h; outline: as §2
SMILES,inhibition (MGC-803),inhibition (HL-60),inhibition (HepG2),inhibition (HeLa),IC50 (RPMI-8226) [nM],IC50 (MGC-803) [nM],IC50 [1] [nM],IC50 (HepG2) [nM],IC50 (HeLa) [nM]
CC[C@H](C)[C@@H]1NC(=O)[C@H](Cc2ccccc2)NC(=O)[C@@H]2CCCN2C(=O)[C@H](Cc2ccccc2)NC(=O)[C@@H]2CCCN2C(=O)[C@@H]2CCCN2C(=O)[C@H](Cc2ccccc2)NC1=O (cyclo(FIFPPFP)),inactive,inactive,inactive,inactive,,,,,
CC[C@H](C)[C@@H]1NC(=O)[C@@H]2CCCN2C(=O)[C@H](Cc2ccccc2)NC(=O)[C@H](Cc2ccc(O)cc2)NC(=O)[C@H]([C@@H](C)CC)NC(=O)[C@@H]2CCCN2C(=O)[C@H](Cc2ccccc2)NC1=O (cyclo(FPIFPIY)),inactive,inactive,inactive,inactive,,,,,
CC[C@H](C)[C@@H]1NC(=O)[C@@H]2CCCN2C(=O)[C@H](CC(C)C)NC(=O)[C@@H]2CCCN2C(=O)[C@H](CC(C)C)NC(=O)[C@H](Cc2ccc(O)cc2)NC(=O)[C@H](Cc2ccccc2)NC1=O (cyclo(FYLPLPI)),inactive,inactive,inactive,inactive,,,,,
CC[C@H](C)[C@@H]1NC(=O)[C@H](C(C)C)NC(=O)[C@@H]2CCCN2C(=O)[C@H](Cc2c[nH]c3ccccc23)NC(=O)[C@H](CC(C)C)NC(=O)[C@@H]2CCCN2C(=O)[C@H]([C@@H](C)CC)NC(=O)[C@@H]2CCCN2C1=O (cyclo(IPIPLWPV)),,,,,4900,9700,> 20000,> 20000,17300
CC[C@H](C)[C@@H]1NC(=O)[C@H](C(C)C)NC(=O)[C@H](CC(N)=O)NC(=O)[C@@H]2CCCN2C(=O)[C@H](CC(C)C)NC(=O)[C@H](CC(C)C)NC(=O)[C@@H]2CCCN2C1=O (cyclo(IPLLPNV)),inactive,inactive,inactive,inactive,,,,,
COc1cccc2c1C(=O)c1c(O)c3c(c(O)c1C2=O)C[C@@](O)(C(=O)CO)C[C@@H]3O[C@H]1C[C@H](N)[C@H](O)[C@H](C)O1 [DOXORUBICIN],,,,,,100,200,400,500
